Measured values as given in ChEMBL document CHEMBL1136818, “The development of new triazole based inhibitors of tumor necrosis factor-alpha (TNF-alpha) production” (Bioorg Med Chem Lett, 2003).
Values joined by “and” are separate entries in the source; they are usually repeats but may differ in a detail not shown here. Equal values may be shown once.

System: not listed separately
Test: Clearance was determined
Assay type: ADME, organism-based
Conditions: rat, in vivo; call rule not given here

Row | clearance [mL/min/kg] | SMILES
1 | 36.5 | CCOCn1nnc(-c2ccc(F)cc2)c1-c1ccnc(Oc2cccc(NC(C)=O)c2)n1

System: not listed separately
Test: Oral bioavailability in the rat was determined
Assay type: ADME, organism-based
Conditions: in vivo

Row | bioavailability [%] | SMILES
2 | 56 | CCOCn1nnc(-c2ccc(F)cc2)c1-c1ccnc(Oc2cccc(NC(C)=O)c2)n1

System: not listed separately
Test: Half life period was determined
Assay type: ADME, organism-based
Conditions: rat, in vivo

Row | half-life [h] | SMILES
3 | 2.2 | CCOCn1nnc(-c2ccc(F)cc2)c1-c1ccnc(Oc2cccc(NC(C)=O)c2)n1

System: THP-1
Test: Inhibitory activity against TNF-alpha production using lipopolysaccharide stimulated human monocytic cells
Assay type: functional, cell-based
Conditions: Homo sapiens, THP-1
Method in brief: (§1)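 THP-1 human monocytic cells (2.0 × 10^5/well), in duplicate cultures, preincubated 15 min with or without inhibitor at various concentrations, then stimulated with LPS 2 μg/mL. TNF-α released measured by ELISA 4 h after stimulation; cell viability after the 4 h incubation checked by MTS assay. Standard deviation typically ±30% of the mean or less.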

Row | SMILES | IC50 [nM]
4 | COc1ccc(S(=O)(=O)n2nc(-c3ccncc3)c(-c3ccc(F)cc3)n2)cc1 | 4800
5 | C[S+]([O-])c1ccc(-c2nc(-c3ccc(F)cc3)c(-c3ccncc3)[nH]2)cc1 (centres undefined) [SB-203580] | 72
6 | CCOCn1nnc(-c2ccncc2)c1-c1ccc(F)cc1 | 490
7 | CCOC(=O)n1nc(-c2ccncc2)c(-c2ccc(F)cc2)n1 | 3830
8 | CCOCn1nc(-c2ccc(F)cc2)c(-c2ccnc(Oc3ccccc3)n2)n1 | 4020
9 | O=C(Nc1ccccc1)n1nc(-c2ccncc2)c(-c2ccc(F)cc2)n1 | > 10000
10 | COCCn1nc(-c2ccncc2)c(-c2ccc(F)cc2)n1 | 3760
11 | COCn1nc(-c2ccncc2)c(-c2ccc(F)cc2)n1 | 7590

Now from value to molecule:

Row | IC50 [nM] | SMILES
12 | 3720 | Fc1ccc(-c2nn(C(=S)Sc3ccccc3)nc2-c2ccncc2)cc1
13 | 3300 | COc1ccc(C(=O)n2nc(-c3ccncc3)c(-c3ccc(F)cc3)n2)cc1
14 | 1920 | CN(C(=O)n1nc(-c2ccncc2)c(-c2ccc(F)cc2)n1)c1ccccc1
15 | 1600 | CCOCn1nnc(-c2ccnc(N[C@H](C)c3ccccc3)n2)c1-c1ccc(F)cc1
16 | 1320 | COc1ccc(-n2nc(-c3ccncc3)c(-c3ccc(F)cc3)n2)cc1
17 | 744 | COc1ccc(-n2nc(-c3ccncc3)c(-c3ccc(F)cc3)n2)cc1OC
18 | 557 | CCOCn1nnc(-c2ccnc(NCc3ccccc3)n2)c1-c1ccc(F)cc1
19 | 306 | CCOCn1nnc(-c2ccnc(N[C@@H](C)c3ccccc3)n2)c1-c1ccc(F)cc1
20 | 189 | CCOCn1nnc(-c2ccnc(Oc3cccc(NC(C)=O)c3)n2)c1-c1ccc(F)cc1
21 | 100 | CCOCn1nnc(-c2ccc(F)cc2)c1-c1ccnc(NCc2ccccc2)n1
22 | 74 | CCOCn1nnc(-c2ccc(F)cc2)c1-c1ccnc(Oc2ccccc2)n1
23 | 54 | CCOCn1nnc(-c2ccc(F)cc2)c1-c1ccnc(N[C@@H](C)c2ccccc2)n1
24 | 46 | CCOCn1nnc(-c2ccc(F)cc2)c1-c1ccnc(N[C@H](C)c2ccccc2)n1
25 | 12.5 | Fc1ccc(-c2[nH]nnc2-c2ccncc2)cc1
26 | 8 | CCOCn1nnc(-c2ccc(F)cc2)c1-c1ccnc(Oc2cccc(NC(C)=O)c2)n1

Same assay, conditions: thp-1

Row | IC50 | SMILES
27 | 490 nM | CCOCn1nc(-c2ccncc2)c(-c2ccc(F)cc2)n1
28 | 611 nM and 164 nM | CCOCn1nnc(-c2ccnc(Oc3ccccc3)n2)c1-c1ccc(F)cc1

System: THP-1
Test: Inhibitory activity against TNF-alpha production using lipopolysaccharide (LPS) stimulated human monocytic cells (THP-1); NA: Not active
Assay type: functional, cell-based
Conditions: not given
Method in brief: as §1

Row | IC50 | SMILES
29 | Not Active | CCOCn1nnc(-c2ccc(F)cc2)c1-c1ccncc1
